Laboratory results as given in ChEMBL document CHEMBL1275448, “Identification of a novel multidrug efflux pump of Mycobacterium tuberculosis” (2008).
≈ marks a conversion by molar mass, not a printed value.

System: Mycolicibacterium smegmatis
Test: Antimicrobial activity against wild-type Mycobacterium smegmatis SMR5 by microplate Alamar blue assay
Type: functional
Summary of the method: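 M. smegmatis SMR5 carried either control plasmid pMS2 or rv0194 expression vector pML655. Cells were grown at 37°C in Middlebrook 7H9 with 0.2% glycerol and 0.05% Tween 80, then tested by microplate Alamar blue assay. MIC was the lowest antibiotic concentration reducing culture viability by ≥90%, read by fluorescence (ex 530/em 590 nm, room temperature).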

SMILES	MIC [µg/mL]
CC1(C)S[C@@H]2[C@H](NC(=O)[C@H](N)c3ccccc3)C(=O)N2[C@H]1C(=O)O [AMPICILLIN]	125 (≈ 358 µM)
O=C(N[C@H](CO)[C@H](O)c1ccc([N+](=O)[O-])cc1)C(Cl)Cl [CHLORAMPHENICOL]	32 (≈ 99 µM)
CC[C@H]1OC(=O)[C@H](C)[C@@H](O[C@H]2C[C@@](C)(OC)[C@@H](O)[C@H](C)O2)[C@H](C)[C@@H](O[C@@H]2O[C@H](C)C[C@H](N(C)C)[C@H]2O)[C@](C)(O)C[C@@H](C)C(=O)[C@H](C)[C@@H](O)[C@]1(C)O [ERYTHROMYCIN]	2.5 (≈ 3.41 µM)
CO[C@@H]1[C@@H](OC(N)=O)[C@@H](O)[C@H](Oc2ccc3c(O)c(NC(=O)c4ccc(O)c(CC=C(C)C)c4)c(=O)oc3c2C)OC1(C)C [NOVOBIOCIN]	4 (≈ 6.53 µM)
CN(C)[C@@H]1C(O)=C(C(N)=O)C(=O)[C@@]2(O)C(O)=C3C(=O)c4c(O)cccc4[C@@](C)(O)[C@H]3C[C@@H]12 [TETRACYCLINE]	0.3 (≈ 0.675 µM)
CN[C@H](CC(C)C)C(=O)N[C@H]1C(=O)N[C@@H](CC(N)=O)C(=O)N[C@H]2C(=O)N[C@H]3C(=O)N[C@H](C(=O)N[C@H](C(=O)O)c4cc(O)cc(O)c4-c4cc3ccc4O)[C@H](O)c3ccc(c(Cl)c3)Oc3cc2cc(c3O[C@@H]2O[C@H](CO)[C@@H](O)[C@H](O)[C@H]2O[C@H]2C[C@](C)(N)[C@H](O)[C@H](C)O2)Oc2ccc(cc2Cl)[C@H]1O [VANCOMYCIN]	1.25 (≈ 0.863 µM)
